An excerpt weighted towards active compounds, which were near 12% of everything screened.
L major viab: Leishmania major promastigote growth inhibition | Leishmania major promastigotes, resazurin fluorescence viability | inhibition, % at 10 µM | 200,000 compounds, 9% hits | AID 1063; in the data active = inhibition above about 50%;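 note: promastigotes grown with compound for 44 hours at 28 °C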
WT yeast gro inh: growth inhibition of WT yeast, mitochondrial fusion screen; mitochondrial fusion phenotypic screen, WT strain; inhibition, % at 10 µM; 190,000 compounds, 2.1% hits; AID 1362; in the data active = inhibition above about 58%; tested in S. cerevisiae
RAM inhibit: blocks the yeast RAM network; S. cerevisiae dse1pr::URA3 reporter, 5-FOA growth OD615, 2 d; analog-sensitive cbk1-as2 kinase mutant strain; inhibition, % at 50 µM; 190,000 compounds, 1.8% hits;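 active = inhibition above a set limit, 3 SD over mean compound inhibition, cut at about 8.4% in these data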;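 note: inhibition rescues growth on 5-FOA so higher OD means more RAM inhibition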
ABCB1 inh: inhibitors of human ABCB1 transporter, ABCG2 counter-screen; inhibition, % at 6.6 µM; P08183; CCRF-Adr cells, JC-1 efflux, flow cytometry; 190,000 compounds, 0.067% hits; in the data active = inhibition above about 40%;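 note: higher value means more JC-1 retained so stronger ABCB1 efflux block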
ABCG2 block: blocks JC-1 efflux by human ABCG2 transporter; Q9UNQ0; 190,000 compounds, 0.1% hits; inhibition, % at 6.6 µM; IgMXP3 cells, flow cytometry;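 active = inhibition above 80%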
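System: two drug-resistant human cell lines, ABCG2 and ABCB1; controls: nicardipine high and DMSO low controls; times: 10 min exposure at 25 °C with rotation, no wash; detection: flow cytometry of retained JC-1 fluorescence; read-out basis: percent efflux inhibition, scaled nicardipine 100% to DMSO 0%; doses: one concentration, 6.6 µM final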
Numbers stand for hits; . = inactive; / = no result given.

SMILES | L major viab | WT yeast gro inh | RAM inhibit | ABCB1 inh | ABCG2 block
CS(=O)(=O)N1CCN(C(=O)NC2CCCCC2)CC1 | . | . | . | . | .
O=C(O)c1ccc(/C=C/c2nc3sc4c(c3c(=O)[nH]2)CCC4)cc1 | . | . | . | . | .
CSc1ccc(CNCC(O)c2ccccc2)cc1 (configuration not stated) | . | . | . | . | .
CCCCOc1ccc(CSCCN=C(N)N)cc1 | 97 | . | . | . | .
CCCc1ccc(OCC(=O)NNC(=O)c2cccnc2)cc1 | . | . | . | . | .
O=C(CNc1ccc2ccccc2c1)N/N=C/c1ccc([N+](=O)[O-])o1 | 100 | . | . | . | .
COC(=O)c1c(NC(=O)CSc2nnc3ccccn23)sc2c1CCC2 | 56 | . | . | . | .
COc1ccc(Cc2nc3ccccc3n2CC(=O)N/N=C/c2ccccc2)cc1OC | . | . | . | . | .
CCc1nc(CN2CCCC(C(=O)c3ccc4c5c(cccc35)CC4)C2)c(C)[nH]1 (configuration not stated) | 99.0 | . | . | . | .
CSc1nsc2nc(=O)c(/C=C3\C(C)=Nc4ccccc43)c(N)n12 | . | . | . | . | .
COc1ccccc1CNC(=O)CSc1ccc(-c2ccncc2)nn1 | 94 | . | . | . | .
O=C(Nc1cccc(S(=O)(=O)N2CCOCC2)c1)c1cnccn1 | . | . | . | . | .
Cc1cc(=O)[nH]c(Sc2c(-c3ccccc3)c3ccccc3[nH]c2=O)n1 | . | . | 8.7 | . | .
O=C(Cc1c(Sc2ccccc2)c2ccccc2n1Cc1ccccc1)NCCO | 58 | . | . | . | .
N#Cc1c(-c2c(Cl)cccc2Cl)noc1/C=C/Nc1ccc(C(=O)O)cc1 | . | . | 8.6 | . | .
CCC(OC(=O)c1cccs1)C(=O)NCc1ccc(C)cc1 (configuration not stated) | . | . | . | . | .
O=[N+]([O-])c1ccccc1/C=C/CN1CCCCC1 | 75 | . | . | . | .
COc1ccc(C(=O)NNC(=O)Nc2ccc(Cl)cc2)cc1 | . | . | . | . | .
Cc1ccc2[nH]c(=O)c(CN(CC3CCCO3)S(=O)(=O)c3cccc4nsnc34)cc2c1 (configuration not stated) | . | . | . | . | .
O=[N+]([O-])c1cccc2ccc(/C=C/c3ccc(F)cc3)nc12 | 57 | . | . | . | .
CCN(CC)S(=O)(=O)c1cccc(C(=O)N/N=C/c2ccc(O)c(O)c2O)c1 | . | . | . | . | .
O=C(NC(c1ccccc1)c1ccccc1)C1CCCC1 | . | . | . | . | .
Cn1c(=O)c(C(=O)CCl)c(N)n(Cc2ccccc2)c1=O | . | . | . | . | .
CN(C)/C=C/C(=O)c1cc(N2CCOCC2)ccc1[N+](=O)[O-] | . | . | . | . | .
C=CCn1c(=O)[nH]c2cc(C(=O)N3CCN(c4cc(C)ccc4C)CC3)ccc2c1=O | . | . | . | . | .
SMILES | L major viab | WT yeast gro inh | RAM inhibit | ABCB1 inh | ABCG2 block
O=C(Nc1cccc(NC(=O)C2C3CC4OC(=O)C2C4C3)c1)c1ccccc1 (configuration not stated) | . | . | . | . | .
CCS(=O)(=O)c1ccc2oc(SCC(=O)N3CCCCC3)nc2c1 | . | . | . | . | .
C/C=N\NC(=O)CNC(=O)CNC(=O)c1ccccc1 | . | . | . | . | .
CC(C)(c1ccccc1)c1ccc(OCC(O)CNC2CCN(Cc3ccccc3)CC2)cc1 (configuration not stated) | 100.5 | . | . | . | .
O=C(Oc1cccc2cccnc12)c1ccco1 | 99.1 | . | . | . | .
CC(=O)Nc1ccc(/C=C(\C#N)C(=O)NC2CCCCC2C)cc1 (configuration not stated) | . | . | . | . | .
Cc1cc(Oc2ccc(C)c(Cl)c2)nc(SCC(=O)c2ccccc2)n1 | . | . | 9.1 | . | .
COC(=O)CSc1nc(-c2ccccc2)nc2ccc(F)cc12 | . | . | . | . | .
COc1ccccc1-c1c(C)oc2c(CN3CCN(C)CC3)c(O)ccc2c1=O | 90 | . | . | . | .
O=C1CC(/C=C/c2ccccn2)=Nc2ccccc2N1 | 81.8 | . | . | . | .
CC1=NN(c2ccc(C)cc2C)C(=O)C1C(c1ccccc1)C1C(=O)N(c2ccc(C)cc2C)N=C1C (configuration not stated) | . | 73.3 | . | . | .
CN(C)S(=O)(=O)c1ccc(NC(=O)COC(=O)CC2CC3CCC2C3)cc1 (configuration not stated) | . | . | . | . | .
Cn1c(CC(=O)c2ccc(Br)cc2)[n+](C)c2ccccc21 | . | . | . | . | .
CC(=O)NCCn1c(SCc2ccc(C)cc2)nc2ccccc2c1=O | . | 65 | . | . | .
COc1ccc(N=Cc2cc3c(cc2O)OC(N)=C(C#N)C3c2ccccc2)cc1 (configuration not stated) | . | . | . | . | .
CN(c1ccc(O)cc1)c1nc(-c2cccs2)cs1 | . | 66.5 | . | . | .
CC(C)Oc1cc(O)c2c(=O)c(-c3ccc(O)cc3)coc2c1 | . | . | . | . | .
CCOc1cc(/C=N/Nc2ncnc(Cl)c2N)ccc1O | . | . | . | . | .
CCOC(=O)C1=C(CC)Nc2ccccc2N=C1NC(=O)c1oc2ccccc2c1C | . | . | . | . | .
COc1ccc(-c2nnc(SCC(=O)N(Cc3ccccc3)C(C)(C)C)o2)cc1OC | 57.5 | . | . | . | .
CC(NC(=O)CC(c1ccccc1)c1cc(Cl)ccc1O)c1ccccc1 (configuration not stated) | 98 | . | . | . | .
Cc1oc(-c2cccc3ccccc23)nc1CN1CCC[C@H]1CO | . | . | . | . | .
CC(C)Cc1ccc(C(C)C(=O)OCC(=O)c2c[nH]c3ccccc23)cc1 (configuration not stated) | . | 69 | 10 | . | .
Cc1ccc(S(=O)(=O)Nc2ccccc2CNc2ccc(Br)cn2)cc1 | . | 65 | . | . | .
COc1ccc(/C=N/NC(=O)c2ccccc2)cc1CN1CCN(c2ccc(F)cc2)CC1 | . | . | . | . | .
SMILES | L major viab | WT yeast gro inh | RAM inhibit | ABCB1 inh | ABCG2 block
Cc1ccc(CNC(=O)CCSCCC(=O)NCc2ccc(C)cc2)cc1 | . | . | . | . | .
Cc1ccc(S(=O)(=O)N2CCC(NC(=O)c3ccccc3)CC2)cc1 | . | . | . | . | .
c1cc(C2CCN(Cc3nc(-c4ccc5c(c4)OCO5)no3)CC2)ccn1 | 95 | . | . | . | .
Cc1ccc(O)c(C(CC(=O)NC(C)C)c2ccccc2)c1 (configuration not stated) | . | . | . | . | .
Cc1ccc(/C=C2/SC(=S)N(CCC(=O)N3CCN(C)CC3)C2=O)cc1 | 97 | . | . | . | .
O=C(CSc1nc(-c2ccccc2)cs1)Nc1nccs1 | . | . | . | . | .
Cc1nn(Cc2ccc(F)cc2)c(C)c1NC(=O)CCCn1nc([N+](=O)[O-])cc1C | . | . | . | . | .

From PubChem
